This excerpt belongs to a sample that is enriched for hits.
PGC1a acetyl up: compounds raising PGC1a acetylation signal, primary screen, PGC1a modulator project, cell-based, U2OS, AlphaScreen, signal-increasing mode. hit rate 0.21% among 350,000. activation, % at 15.6 µM. AID 651723, 2012. overnight;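 active = every replicate reaching activation of at least 50%, whatever the mean replicate activation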;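 note: hits raise the AlphaScreen acetylation signal above neutral controls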
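System: Flag-PGC1a/GCN5 U2OS cells | Quantity: 7000 cells/well | Times: Overnight compound treatment, 37 °C | Measured by: AlphaScreen proximity luminescence, anti-acetyl-lysine antibody | Dosing: One concentration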
Each line names hits and unclear results; the compound was inactive in the other large screens.

NC(=O)C1CCN(C2=C(Cl)C(=O)c3ccccc3C2=O)CC1	PGC1a acetyl up 66.1
CCOC(=O)c1cnn(-c2ccccc2)c1-n1cccc1C(=O)C(=O)Nc1ccc(F)cc1	PGC1a acetyl up 78.3
O=C(Nc1cccc(Cl)c1)Nc1ccc2c(c1)OCO2	none
CN1C[C@H](C(=O)N[C@]2(C)O[C@@]3(O)[C@@H]4CCCN4C(=O)[C@H](Cc4ccccc4)N3C2=O)CC2c3cccc4[nH]cc(c34)C[C@H]21 (some centres not stated)	none
CCN(CC)S(=O)(=O)c1ccc(C(=O)N(c2ccccc2)C2C=CS(=O)(=O)C2)cc1 (configuration not stated)	none
CC1=C(Cl)C2=NS(=O)(=O)CCN2C=C1Cl	none
CC(=O)N(CCC(Cc1ccccc1)c1ccc2c(c1)OCO2)Cc1ccccc1F (configuration not stated)	none
Nc1ccccc1Oc1ncc(C(F)(F)F)cc1Cl	none
O=C1Nc2c(Br)cc(Br)c3cccc1c23	none
O=C(CN1CCC(N2CCCCC2)CC1)N1CCCc2ccccc21	PGC1a acetyl up 82
CN(c1ccccc1)S(=O)(=O)c1ccc(Cl)nc1	none
O=c1[nH]cnc2c1ccn2C1OC(CO)C(O)C1O (configuration not stated)	PGC1a acetyl up 138.1
Cc1ccc(S(=O)(=O)CCSC(=N)N)cc1	PGC1a acetyl up 67.1
CCc1nc2c(OCc3ccc(S(C)(=O)=O)cc3)cccn2c1N(C)C(=O)c1ccccc1F	none
Cc1nc2ccc(C(=O)Nc3ccccc3Cl)cc2s1	none
COc1ccccc1N=C1NC(=O)/C(=C/c2ccc(N(C)C)cc2)S1	PGC1a acetyl up 55
CC(C)(C)NC(=O)c1ccc(Sc2ccccc2)c([N+](=O)[O-])c1	none
CCC(C)(C)n1nnnc1CN(Cc1ccc(Cl)cc1)Cc1ccco1	PGC1a acetyl up 82
Cc1cc(F)cc(-c2cc(C(=O)NCc3ccccc3)[nH]n2)c1	none
COC(=O)c1cccc(NC(=O)CSc2nnc(C)n2C)c1	none
COc1ccc(-c2cc(C(=O)N/N=C/c3cc(OC)c(OC)cc3OC)c3ccccc3n2)cc1	none
O=C1NC(=S)S/C1=C\C=C\c1ccc([N+](=O)[O-])o1	PGC1a acetyl up 73
Nc1nc(F)nc2c1ncn2[C@@H]1O[C@H](CO)[C@@H](O)[C@H]1O	none
O=C1N(Cc2ccccc2)Cc2ccccc2[C@@H]2OC(c3ccc(OCCCO)cc3)=N[C@]12Cc1ccccc1	PGC1a acetyl up 52
Cc1ccccc1-c1ccc(C2[C@@H]3CN(S(=O)(=O)c4ccccc4C)C[C@H]2N3)cc1 (some centres not stated)	PGC1a acetyl up 92
CCC(C)C(NC(=O)C1CCC(C)CC1)C(=O)NCc1cccnc1 (configuration not stated)	PGC1a acetyl up 55
O=C(NC(=S)Nc1cccc(Cl)c1N1CCCCC1)c1ccco1	PGC1a acetyl up 104
CCCN(CCC)S(=O)(=O)c1ccc(C(=O)Nc2nnc(CSC)o2)cc1	none
Cc1ccccc1S(=O)(=O)NCC[C@@H]1CC[C@H](NC(=O)C2CCOCC2)[C@@H](CO)O1	none
O=S(=O)(Nc1nc2c(s1)CCCC2)c1ccc(F)cc1	none
CC1CCc2sc(C(=O)Nc3nnc(SCc4ccc(F)cc4)s3)cc2C1 (configuration not stated)	none
O=C(Nc1ccc(F)cc1)N1CC(=O)N2[C@@H](CO)[C@@H](c3ccc(-c4ccccc4)cc3)[C@@H]2C1	none
Cc1cc(C(=O)OCC(=O)N(C)c2ccccc2)ccc1[N+](=O)[O-]	none
CC(=O)Nc1sc2c(c1-c1nc3ccccc3s1)CN(C(C)C)CC2	none
COc1ccc(-c2ccc(C3[C@@H]4CN(C(=O)Nc5cccc(F)c5)C[C@H]3N4)cc2)cc1 (some centres not stated)	PGC1a acetyl up 64
COc1ccc(NC(=O)C(Cl)=C(Cl)Cl)cn1	PGC1a acetyl up 101.0
COc1ccc(CCNC(=O)C(=O)NCC2CCCO2)cc1OC (configuration not stated)	none
CCOc1ccc(CC(=O)Nc2ccc(NC(=O)c3ccco3)cc2)cc1OCC	PGC1a acetyl up 133
O=C(CCC1CCCN(C(=O)c2cc(C3CC3)[nH]n2)C1)N1CCN(c2ccccn2)CC1 (configuration not stated)	none
CN(C)CCOc1ccc(/C(=C(/CCCl)c2ccccc2)c2ccccc2)cc1	PGC1a acetyl up 109
C[C@@H]1CN([C@H](C)CO)C(=O)c2cc(C3=CCCCC3)cnc2O[C@@H]1CN(C)Cc1ccccc1	none
CC1=Nc2ccccc2N=C(NC(=O)CN2CCN(c3ccccc3)CC2)C1c1ccccc1 (configuration not stated)	none
COc1ccc(S(=O)(=O)N2CCCCN3[C@@H](CO)[C@@H](c4ccc(C5=CCCCC5)cc4)[C@@H]3C2)cc1	PGC1a acetyl up 57.3
Cc1cnc2c(C(=O)O)cnn2c1	none
CCCOc1cccc(C(=O)Nc2cc(NC(=O)c3ccco3)ccc2OC)c1	PGC1a acetyl up 61
CCCSCC(=O)Nc1ncc2c(n1)-c1ccccc1CC2	none

High-throughput results as filed in PubChem.
